This note sets out measurements from ChEMBL document CHEMBL1130142, “(S)-spiro[(1,3-diazacyclopent-1-ene)-5,2'-(7'-methyl-1',2',3',4'- tetrahydronaphthalene)]: resolution, stereospecific synthesis, and preliminary pharmacological characterization as a partial alpha-adrenergic agonist” (J Med Chem, 1997).

Each structure is given as a SMILES string.

The species entered for assay [1] is Canis familiaris. The assay is described as follows: Effective concentration of compound in isolated canine saphenous vein. Type of assay: functional. The conditions noted are these: Canis lupus familiaris. The method in brief: (§1)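 Isolated canine blood vessels (saphenous vein without endothelium; femoral artery) exposed to increasing agonist concentrations; contractile responses measured.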

The species entered for assay [2] is Canis familiaris. Put plainly: Effective Concentration compound in isolated canine femoral artery. In kind it is functional. The conditions noted are these: Canis lupus familiaris. The method in brief:
as §1

The species entered for assay [3] is Canis familiaris. The assay is described as follows: Maximum contractile response expressed as percentage (mean) of the maximal contraction to KCl (100 mM) in the isolated saphenous vein.
For assay [4], the species on record is Rattus norvegicus. The assay is described as follows: The maximal pressure response caused by the compound in pithed rat. In kind it is functional.
For assay [5], the species on record is Canis familiaris. Put plainly: Maximum contractile response expressed as percentage (mean) of the maximal contraction to KCl (100 mM) in the isolated femoral artery.
The test system of assay [6] is Rattus norvegicus. Put plainly: Concentration which increases the arterial blood pressure by 20 mmHg in the pithed rat in vivo by intravenous administration. Type of assay: functional, Artery.
For assay [7], the species on record is Canis familiaris. The assay is described as follows: Maximum contractile response expressed as percentage (mean) of the maximal contraction to KCl (100 mM) in the isolated saphenous vein. This is another data set of the same source.
For assay [8], the species on record is Canis familiaris. Put plainly: Maximum contractile response expressed as percentage (mean) of the maximal contraction to KCl (100 mM) in the isolated femoral artery. The source holds these as a separate data set.
A short description of assay [9]: C20 ratio was determined in the presence or absence of 1 mg of yohimbine for the compound which are indicative of the contribution of alpha-2 adnergic mechanisms to the pressor response. In kind it is functional. The method in brief:
(§2)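 Pithed rats received test compound as cumulative iv doses, and mean arterial pressure was recorded. C20 is the iv dose (µg/kg) that raises arterial pressure by 20 mmHg (mean ± SEM, n = 5). The same cumulative doses were repeated 10 min after iv prazosin 100 µg/kg or iv yohimbine 1 mg/kg. The ratio is C20 without antagonist over C20 with antagonist.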

The nature of assay [10]: C20 ratio was determined in the presence or absence of 0.1 mg of prazosin for the compound which are indicative of the contribution of alpha-1 adnergic mechanisms to the pressor response. In kind it is functional. The method in brief: as §2

Usually EC50 stands for the concentration giving half of the maximal effect. Higher therefore signals lower potency in that assay. `Cc1ccc2c(c1)C[C@]1(CC2)CN=CN1`: the EC50 in the assay filed under Canis familiaris [1] was 2800 nM; in the assay filed under Canis familiaris [2], above 3000 nM. Besides, the figures for the Emax in the assay listed under Canis familiaris [3] and in the assay listed under Canis familiaris [5] were 39.4 and 8.4, respectively. In the assay filed under Rattus norvegicus [4], this compound yielded a Max of 109 mmHg. Further, the C20 in the assay with Rattus norvegicus [6] worked out at 44.8 µg/kg.

Consider `Cc1ccc2c(c1)CC1(CC2)CN=CN1` (stereo unspecified), for which the figures for the EC50 in the assay listed under Canis familiaris [1] and in the assay filed under Canis familiaris [2] were 360 nM and above 3000 nM, respectively. For the same compound, the values for the Emax in the assay listed under Canis familiaris [3] and in the assay listed under Canis familiaris [5] were 68.5 and 7.7, respectively. Also, the Max in the assay listed under Rattus norvegicus [4] was 112 mmHg. In the assay with Rattus norvegicus [6], this compound had a C20 of 6.7 µg/kg.

Turning to `Cc1ccc2c(c1)C[C@@]1(CC2)CN=CN1`, the EC50 in the assay listed under Canis familiaris [1] was 220 nM; in the assay filed under Canis familiaris [2], above 3000 nM. Moreover, the Emax is given as 78.3 in the assay listed under Canis familiaris [7] and 15.8 in the assay filed under Canis familiaris [8]. This compound showed a Max in the assay filed under Rattus norvegicus [4] of 106 mmHg. Moreover, in the assay on Rattus norvegicus [6], the C20 came to 5.8 µg/kg.

`FC(F)(F)c1ccc(Cl)c(NC2=NCCN2)c1`: the values for the Ratio in [9] and in [10] were 1.8 and 16, respectively. The EC50 in the assay listed under Canis familiaris [1] was determined as 2020 nM; in the assay filed under Canis familiaris [2] it was 10900 nM. The results for the Emax in the assay listed under Canis familiaris [3] and in the assay filed under Canis familiaris [5] were 54.4 and 19.7, respectively. In the assay listed under Rattus norvegicus [4], this compound registered a Max of 129 mmHg. This compound yielded a C20 in the assay on Rattus norvegicus [6] of 8.6 µg/kg.
